The source of these data is ChEMBL document CHEMBL1137467, “Synthesis and structure-activity relationships of novel 1-arylmethyl-3-aryl-1H-pyrazole-5-carbohydrazide derivatives as potential agents against A549 lung cancer cells” (Bioorg Med Chem, 2007).

In general, IC50 refers to the point on the concentration scale where inhibition reaches its midpoint. Low values mean greater potency, high ones weaker potency. A word on the logP: it is a log measure of how a compound divides between an organic and an aqueous phase.

In data set [1] the test system is A549. The data set is described as follows: Growth inhibition of human A549 cells after 24 hrs. Type of data set: functional, cell-based. Particulars: A549, 48 h, in the assay text read “after 48 hrs” for “after 24 hrs”. In outline:
(§1)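 Compounds dissolved in DMSO, final DMSO below 0.1% (v/v) in culture medium. Cells seeded in 96-well plates and treated at 10–80 μM for 24 or 48 h. Viability by MTT assay with absorbance read at 570 nm. Controls were untreated medium and 0.1% DMSO vehicle.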

Data set [2] can be described thus: Lipophilicity, log P of the compound. In kind it is physicochemical. The following applies: octanol/water.
In data set [3] the test system is A549. In words: Growth inhibition of human A549 cells after 48 hrs. Type of data set: functional, cell-based. Particulars: A549, 24 h, in the assay text read “after 24 hrs” for “after 48 hrs”.
The test system of data set [4] is A549. The data set is described as follows: Reduction of cell viability of human A549 cells at 40 uM after 24 hrs by MTT assay. In kind it is functional. In outline: as §1
(Tetrazolium assays rely on reduction of a dye to a coloured formazan, in cell work by metabolically active cells.)

The subject of data set [5] is A549. The data set is described as follows: Effect on nuclear fragmentation in human A549 cells at 40 uM after 48 hrs by AO staining method. In kind it is functional, cell-based. In outline:
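Cells cultured 48 h in fresh medium with 0 or 40 μM compound, then stained with 5 μg/ml acridine orange at room temperature. Chromatin condensation and DNA fragmentation imaged by laser scanning confocal/fluorescence microscopy. Images representative of three independent experiments.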

Data set [6] concerns A549. The data set is described as follows: Reduction of cell viability of human A549 cells at 40 uM after 48 hrs by MTT assay. In kind it is functional. In outline: as §1
Data set [7] deals with A549. In words: Reduction of cell viability of human A549 cells at 80 uM after 48 hrs by MTT assay. Type of data set: functional. In outline: as §1
In data set [8] the test system is A549. In words: Induction of apoptosis in A549 cells assessed as LDH release at 40 uM after 48 hrs. In kind it is functional, cell-based. Particulars: Homo sapiens. In outline:
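Culture medium collected after 48 h treatment at 40 μM and assayed for LDH release, compared against an untreated control group; n = 3.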

For data set [9], the system named is A549. The data set is described as follows: Effect on cell morphology in human A549 cells assessed as cell shrinkage at 40 uM after 48 hrs. Type of data set: functional, cell-based. In outline: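 Cells exposed to 40 μM compound for 24 h and 48 h, then inspected under a phase contrast microscope for shrinkage. Untreated cells served as control.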

Activity calls are given as the source filed them. The rule behind the calls is not given here.

`NNC(=O)c1cc(-c2ccc(Cl)cc2)nn1Cc1ccc(Cl)nc1`: the IC50 in the data set with A549 [1] was found to be 30.2 µM; in the data set with A549 [3], 121 µM. Further, in [2], the logP was found to be 3.12.
Regarding `COc1ccc(-c2cc(C(=O)NN)n(Cc3ccc(C(C)(C)C)cc3)n2)cc1`, the IC50 worked out at 23.9 µM in the data set on A549 [1] and 49.9 µM in the data set on A549 [3]. Besides, the Activity in the data set with A549 [4] stood at 52%; with A549 [6] it was 26%; in the data set on A549 [7], 6%. Besides, the outcome in the data set on A549 [5] and in the data set on A549 [8] was Active. Besides, in [2], the logP worked out at 4.6.
In the case of `CC(C)(C)c1ccc(Cn2nc(-c3ccc(Cl)cc3)cc2C(=O)NN)cc1`, the IC50 was 18.5 µM in the data set on A549 [1] and 68.3 µM with A549 [3]. Also, the Activity is 52% in the data set on A549 [4], 26% with A549 [6] and 13% with A549 [7]. The result with A549 [5] and in the data set on A549 [8] was Active. In addition, the logP in data set [2] was 4.94.
`COc1ccc(-c2cc(C(=O)NN)n(Cc3ccc(Cl)nc3)n2)cc1` returned a logP in data set [2] of 2.76. Also, the concentration for half-maximal inhibition (IC50) with A549 [3] is 240 µM.
Regarding `NNC(=O)c1cc(-c2ccccc2)nn1Cc1ccc(Cl)nc1`, the IC50 in the data set with A549 [1] turned out to be 67.7 µM; in the data set on A549 [3] it was 224 µM. The compound further yielded a logP in [2] of 2.52.
On to `NNC(=O)c1cc(-c2ccc(Cl)cc2)nn1Cc1ccccc1`, for which the IC50 in the data set on A549 [1] was found to be 38.7 µM; in the data set with A549 [3], 232 µM. The same compound came in with a logP in data set [2] of 3.24.
In [2], `COc1ccc(-c2cc(C(=O)NN)n(Cc3ccccc3)n2)cc1` had a logP of 2.87. Moreover, in the data set with A549 [3], inhibition was half-maximal at 550 µM (IC50).
On the same counts, the results for `NNC(=O)c1cc(-c2ccccc2)nn1Cc1ccccc1` are 2.73 and 440 µM.
`CC(C)(C)c1ccc(Cn2nc(-c3ccccc3)cc2C(=O)NN)cc1`: the IC50 worked out at 26.6 µM with A549 [1] and 66.2 µM with A549 [3]. Moreover, the Activity in the data set with A549 [4] is 52%; with A549 [6], 26%; with A549 [7] it was 15%. The outcome with A549 [5], with A549 [8] and with A549 [9] was Active. The same compound had a logP in data set [2] of 4.49.
